Calls of active or inactive are those of the source. The rule behind the calls is not given here.
Legend:
[1] = Clearance in Sprague-Dawley rat at 5 mg/kg, iv measured up to 48 hrs post administration by HPLC analysis; format: ADME, organism-based; conditions: in vivo
In short: (§1)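 Male Sprague-Dawley rats (180−220 g), 4 per group, dosed at 5 mg/kg i.v., 20 mg/kg i.p. or 20 mg/kg p.o. Parameters given as mean ± SD (n = 4).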

[2] = system: Mus musculus; experiment: Hypercalcemic effect in ICR mouse at 0.5 to 5 mg/kg/day, ip administered for 7 days measured on day 8 post-dose by MTB-based assay relative to control; format: ADME, organism-based; conditions: in vivo, 168 h
In short: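 Mice were dosed i.p. over a 7-day period and serum calcium was then measured. Each dose level was compared with a vehicle-treated control group (saline cited as the comparator). Data are mean ± SEM, n = 6 per group. Significance versus vehicle was reported at p < 0.05, 0.01 and 0.001.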

[3] = Drug uptake in human MCF7 cells at 1 uM after 10 mins by HPLC analysis; format: ADME, cell-based; conditions: mcf7, 10 min
In short: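 MCF7 cells were given 1 µM compound in medium with 10% FBS for 10 or 30 min. Cells and medium were extracted separately with chloroform/methanol (3:1, v/v) and analysed by HPLC. Mean ± SEM, n = 3.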

[4] = system: MCF7; experiment: Antiproliferative activity against human MCF7 cells after 48 hrs by MTT assay; format: functional, cell-based; conditions: MCF7, 48 h
[5] = system: Caco-2; experiment: Antiproliferative activity against human Caco2 cells after 48 hrs by MTT assay; format: functional, cell-based; conditions: Caco-2, 48 h
[6] = system: L02; experiment: Antiproliferative activity against human L02 cells after 48 hrs by MTT assay; format: cell-based; conditions: L02, 48 h
[7] = target: T1, Vitamin D3 receptor (Homo sapiens, UniProt P11473); experiment: Displacement of fluormone VDR red from human full length VDR after 4 hrs by fluorescence polarization assay
T1 sequence (P11473 whole entry): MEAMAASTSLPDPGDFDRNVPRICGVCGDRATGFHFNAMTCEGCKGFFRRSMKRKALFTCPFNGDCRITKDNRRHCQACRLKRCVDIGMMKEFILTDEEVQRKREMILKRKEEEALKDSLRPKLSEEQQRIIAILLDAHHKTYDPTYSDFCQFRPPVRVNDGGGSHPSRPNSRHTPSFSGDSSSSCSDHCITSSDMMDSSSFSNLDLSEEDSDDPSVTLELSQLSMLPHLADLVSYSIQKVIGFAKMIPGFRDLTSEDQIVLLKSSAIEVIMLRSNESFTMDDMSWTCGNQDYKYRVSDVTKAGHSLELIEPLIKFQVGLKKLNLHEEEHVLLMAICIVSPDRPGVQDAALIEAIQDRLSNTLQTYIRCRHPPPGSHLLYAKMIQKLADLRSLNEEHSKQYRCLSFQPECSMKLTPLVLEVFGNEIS

[8] = system: MCF7; experiment: Induction of cell cycle arrest in human MCF7 cells assessed as accumulation at G0/G1 phase at 1 uM after 24 hrs by propidium iodide-staining based flow cytometry (reference value: 56.03%); format: functional
[9] = system: MCF7; experiment: Induction of cell cycle arrest in human MCF7 cells assessed as accumulation at G2/M phase at 1 uM after 24 hrs by propidium iodide-staining based flow cytometry (reference value: 12.41%); format: functional
[10] = system: MCF7; experiment: Induction of cell cycle arrest in human MCF7 cells assessed as accumulation at S phase at 1 uM after 24 hrs by propidium iodide-staining based flow cytometry (reference value: 31.55%); format: functional
[11] = system: MCF7; experiment: Induction of apoptosis in human MCF7 cells assessed as viable cells at 1 uM after 24 hrs by Annexin V-FITC/propidium iodide-staining based flow cytometry (reference value: 98.2%); format: functional; conditions: MCF7, 24 h, read-out: Activity
[12] = system: MCF7; experiment: Induction of apoptosis in human MCF7 cells assessed as early apoptotic cells at 1 uM after 24 hrs by Annexin V-FITC/propidium iodide-staining based flow cytometry (reference value: 1.74%); format: functional
[13] = system: MCF7; experiment: Induction of apoptosis in human MCF7 cells assessed as late apoptotic cells at 1 uM after 24 hrs by Annexin V-FITC/propidium iodide-staining based flow cytometry (reference value: 0.062%); format: functional
[14] = system: MCF7; experiment: Induction of cell cycle arrest in human MCF7 cells assessed as upregulation of p27 expression at 1 uM after 24 hrs by Western blot analysis; format: functional, cell-based
In short: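 p21 and p27 protein levels were measured by Western blot in MCF7 cells treated at 1 µM for 24 h.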

[15] = system: MCF7; experiment: Induction of cell cycle arrest in human MCF7 cells assessed as upregulation of p21 mRNA levels at 1 uM after 24 hrs by RT-qPCR analysis; format: functional, cell-based
In short: (§2)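 p21 and p27 mRNA levels were measured by real-time quantitative PCR in MCF7 cells treated at 1 µM for 24 h.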

[16] = system: MCF7; experiment: Induction of cell cycle arrest in human MCF7 cells assessed as upregulation of p27 mRNA levels at 1 uM after 24 hrs by RT-qPCR analysis; format: functional, cell-based; in short: as §2
[17] = system: MCF7; experiment: Induction of apoptosis in human MCF7 cells assessed as upregulation of Bax mRNA levels at 1 uM after 24 hrs by RT-qPCR analysis; format: functional, cell-based
[18] = system: MCF7; experiment: Induction of apoptosis in human MCF7 cells assessed as upregulation of Bak mRNA levels at 1 uM after 24 hrs by RT-qPCR analysis; format: functional, cell-based
[19] = system: MCF7; experiment: Antitumor activity against human MCF7 cells xenografted in BALB/c nude mouse assessed as tumor growth inhibition at 10 mg/kg, ip administered every other day; format: functional, organism-based
In short: (§3)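 MCF7 cells transplanted orthotopically into the breast of athymic nude mice. Dosing at 10 mg/kg i.p. in vehicle of polyoxyethylated castor oil/ethanol/saline 1:1:18, with vehicle and saline control groups. Body weight, tumor volume and serum calcium followed.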

[20] = system: Mus musculus; experiment: Toxicity in BALB/c nude mouse xenografted with human MCF7 cells assessed increase in serum calcium levels at 10 mg/kg, ip administered every other day relative to control; format: organism-based; conditions: in vivo; in short: as §3
[21] = AUC in Sprague-Dawley rat at 5 mg/kg, iv measured up to 48 hrs post administration by HPLC analysis; format: ADME, organism-based; design: dose 5 mg/kg, time < 48 hr, route intravenous; conditions: in vivo; in short: as §1
[22] = Half life in Sprague-Dawley rat at 5 mg/kg, iv by HPLC analysis; format: ADME, organism-based; conditions: in vivo; in short: as §1
[23] = MRT in Sprague-Dawley rat at 5 mg/kg, iv by HPLC analysis; format: ADME, organism-based; conditions: in vivo; in short: as §1
[24] = AUC in Sprague-Dawley rat at 20 mg/kg, ip measured up to 48 hrs post administration by HPLC analysis; format: ADME, organism-based; design: time < 48 hr, dose 20 mg/kg, route intraperitoneal; conditions: in vivo; in short: as §1
[25] = Half life in Sprague-Dawley rat at 20 mg/kg, ip by HPLC analysis; format: ADME, organism-based; conditions: in vivo; in short: as §1
[26] = Bioavailability in Sprague-Dawley rat at 20 mg/kg, ip measured up to 48 hrs after administration by HPLC analysis; format: ADME, organism-based; conditions: in vivo; in short: as §1
[27] = AUC in Sprague-Dawley rat at 20 mg/kg, po measured up to 48 hrs post administration by HPLC analysis; format: ADME, organism-based; design: time < 48 hr, dose 20 mg/kg, route oral; conditions: in vivo; in short: as §1
[28] = Half life in Sprague-Dawley rat at 20 mg/kg, po by HPLC analysis; format: ADME, organism-based; conditions: in vivo; in short: as §1
[29] = MRT in Sprague-Dawley rat at 20 mg/kg, po by HPLC analysis; format: ADME, organism-based; conditions: in vivo; in short: as §1
[30] = Clearance in Sprague-Dawley rat at 20 mg/kg, po by HPLC analysis; format: ADME, organism-based; conditions: in vivo; in short: as §1
[31] = Oral bioavailability in Sprague-Dawley rat at 20 mg/kg measured up to 48 hrs after administration by HPLC analysis; format: ADME, organism-based; conditions: in vivo; in short: as §1

Compound	clearance [1]	Activity [2]	Drug uptake [3]	IC50 [4]	IC50 [5]	IC50 [6]	IC50 [7]	Activity [8]	Activity [9]	Activity [10]	viability at 1 µM [11]	Activity [12]	Activity [13]	Activity [14]	Activity [15]	Activity [16]	Activity [17]	Activity [18]	TGI [19]	Activity [20]	also measured
CCN(CC)CCCNC(=O)c1ccc(C(CC)(CC)c2ccc(OCCC(O)(CC)CC)c(C)c2)n1CC	3.5 mL/min	Non-Toxic	Active	57 nM	17 nM	370 nM	296 nM	70.15%	4.72%	25.13%	85.7%	9.59%	4.49%	Active	Active	Active	Active	Active	Active	Non-Toxic	AUC at 48 h [21]: 25200 ng·h/mL; half-life [22]: 2.97 h; MRT [23]: 3.85 h; AUC at 48 h [24]: 30500 ng·h/mL; half-life [25]: 6.21 h; bioavailability [26]: 30.2%; AUC at 48 h [27]: 21500 ng·h/mL; half-life [28]: 6.82 h; MRT [29]: 11 h; CL/F [30]: 15.5 mL/min; bioavailability [31]: 21.3%
CCn1c(C(=O)NCCCN2CCOCC2)ccc1C(CC)(CC)c1ccc(OCCC(O)(CC)CC)c(C)c1	8.17 mL/min	Non-Toxic	37.9%	260 nM	2720 nM	2860 nM	406 nM	70.41%	6.96%	22.62%	87.3%	9.72%	2.83%	Active	Active	Active	Active	Active	Active	Non-Toxic	AUC at 48 h [21]: 10400 ng·h/mL; half-life [22]: 4.75 h; MRT [23]: 7.55 h; AUC at 48 h [24]: 25900 ng·h/mL; half-life [25]: 11.7 h; bioavailability [26]: 62.5%; AUC at 48 h [27]: 15300 ng·h/mL; half-life [28]: 11.3 h; MRT [29]: 15.9 h; CL/F [30]: 21.8 mL/min; bioavailability [31]: 36.8%
